ChEMBL document CHEMBL1811781, “Arthrinins A-D: novel diterpenoids and further constituents from the sponge derived fungus Arthrinium sp” (Bioorg Med Chem, 2011)
Values belong to the molecule of their own block, whether it stands above or below them. Activity calls are given as the source filed them. The calls are words filed in the database; no cut-off is given here.

How the values were obtained:
[1] = molecular target: Hepatocyte growth factor receptor (Homo sapiens, UniProt P08581); assay: Inhibition of wild type MET assessed as 33Pi incorporation after 60 mins by scintillation counting
In short: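 Wild-type MET phosphorylates poly(Ala,Glu,Lys,Tyr) in HEPES-NaOH pH 7.5 (70 mM) with 3 mM MgCl2, 3 mM MnCl2, orthovanadate, 1.2 mM DTT, PEG, 1 µM [γ-33P]-ATP, at 30 °C for 60 min. Stop with 2% H3PO4, wash, scintillation count. IC50 from residual activity at 10 singlicate concentrations.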

[2] = molecular target: Dual specificity mitogen-activated protein kinase kinase 1 (Homo sapiens, UniProt Q02750); assay: Inhibition of wild type MEK1 assessed as 33Pi incorporation after 60 mins by scintillation counting
In short: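 ERK2-KR is the substrate for wild-type MEK1 in 70 mM HEPES-NaOH pH 7.5 containing 3 mM MgCl2, 3 mM MnCl2, orthovanadate, 1.2 mM DTT, PEG and 1 µM [γ-33P]-ATP. Reaction runs 60 min at 30 °C and is stopped with 2% H3PO4; incorporated 33Pi is counted after washing. IC50 comes from 10 concentrations tested once each.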

[3] = molecular target: Proto-oncogene tyrosine-protein kinase Src (Homo sapiens, UniProt P12931); assay: Inhibition of recombinant SRC assessed as 33Pi incorporation after 60 mins by scintillation counting
In short: (§1)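 Tyrosine kinases assayed on poly(Glu,Tyr) in 70 mM HEPES-NaOH pH 7.5, 3 mM MgCl2, 3 mM MnCl2, orthovanadate, 1.2 mM DTT, PEG, 1 µM [γ-33P]-ATP; 30 °C for 60 min, then 2% H3PO4 stop, saline wash, 33Pi scintillation. IC50 derived from residual activity at 10 concentrations in singlicate.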

Focal adhesion kinase 1 = Focal adhesion kinase 1 (Homo sapiens, UniProt Q05397); assay: Inhibition of recombinant FAK assessed as 33Pi incorporation after 60 mins by scintillation counting; in short: as §1
[4] = molecular target: Serine/threonine-protein kinase Nek6 (Homo sapiens, UniProt Q9HC98); assay: Inhibition of recombinant NEK6 assessed as 33Pi incorporation after 60 mins by scintillation counting
In short: (§2)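 Recombinant kinase with GSK3(14-27) substrate in 70 mM HEPES-NaOH pH 7.5, 3 mM MgCl2, 3 mM MnCl2, Na-orthovanadate, 1.2 mM DTT, PEG, 1 µM [γ-33P]-ATP. Incubated 30 °C, 60 min, stopped with 2% H3PO4, washed with 0.9% NaCl, 33Pi counted. IC50 from residual activity over 10 concentrations in singlicate.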

[5] = molecular target: RAC-alpha serine/threonine-protein kinase (Homo sapiens, UniProt P31749); assay: Inhibition of recombinant AKT1 assessed as 33Pi incorporation after 60 mins by scintillation counting; in short: as §2
A2780 [6] = assay: Antiproliferative activity against human cisplatin resistant A2780 cells after 24 hrs by MTT assay; format: functional, cell-based
In short: (§3)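 Microplate MTT proliferation read-out, scored against untreated controls; each experiment run in triplicate.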

Aurora kinase B = Aurora kinase B (Homo sapiens, UniProt Q96GD4); assay: Inhibition of recombinant Aurora-b assessed as 33Pi incorporation after 60 mins by scintillation counting
In short: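 Substrate tetra(LRRWSLG) with recombinant Aurora-B. Buffer is 70 mM HEPES-NaOH pH 7.5, 3 mM MgCl2, 3 mM MnCl2, orthovanadate, 1.2 mM DTT, PEG, with 1 µM [γ-33P]-ATP. After 60 min at 30 °C, 2% H3PO4 stop, NaCl washes, 33Pi counted. IC50 fitted from 10 singlicate concentrations.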

[7] = molecular target: NUAK family SNF1-like kinase 1 (Homo sapiens, UniProt O60285); assay: (§4) Inhibition of recombinant ARK5 assessed as 33Pi incorporation after 60 mins by scintillation counting
In short: (§5)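 Kinase reaction uses RBER-CHKtide as substrate in HEPES-NaOH pH 7.5 (70 mM) with 3 mM each MgCl2 and MnCl2, orthovanadate, 1.2 mM DTT, PEG and 1 µM [γ-33P]-ATP. Run at 30 °C for 60 min, quenched in 2% H3PO4, saline-washed, scintillation-counted. Residual activity at 10 concentrations (singlicate) gives IC50.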

[8] = molecular target: Serine/threonine-protein kinase PLK1 (Homo sapiens, UniProt P53350); assay: Inhibition of recombinant PLK1 assessed as 33Pi incorporation after 60 mins by scintillation counting; in short: as §5
[9] = molecular target: Serine/threonine-protein kinase Nek2 (Homo sapiens, UniProt P51955); assay: (§6) Inhibition of recombinant NEK2 assessed as 33Pi incorporation after 60 mins by scintillation counting
In short: (§7)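 NEK2 reaction on RB-CTF substrate. Contains 70 mM HEPES-NaOH pH 7.5, 3 mM MgCl2/MnCl2, orthovanadate, 1.2 mM DTT, PEG and 1 µM [γ-33P]-ATP. Incubation is 30 °C, 60 min, followed by 2% H3PO4 stop, 0.9% NaCl washes and 33Pi scintillation counting. IC50 from 10 concentrations in singlicate.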

[10] = molecular target: ALK tyrosine kinase receptor (Homo sapiens, UniProt Q9UM73); assay: Inhibition of recombinant ALK assessed as 33Pi incorporation after 60 mins by scintillation counting; in short: as §1
[11] = molecular target: Vascular endothelial growth factor receptor 2 (Homo sapiens, UniProt P35968); assay: Inhibition of recombinant VEGF-R2 assessed as 33Pi incorporation after 60 mins by scintillation counting; in short: as §1
[12] = molecular target: Tyrosine-protein kinase receptor UFO (Homo sapiens, UniProt P30530); assay: (§8) Inhibition of recombinant AXL assessed as 33Pi incorporation after 60 mins by scintillation counting; in short: as §1
HUVEC = assay: Inhibition of VEGF-A induced HUVEC cell sprouting after 24 hrs by angiogenesis assay; format: functional, cell-based; settings: Homo sapiens
In short: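 HUVEC spheroids (500 cells, formed overnight in hanging drops) embedded in collagen gel. Compound plus VEGF-A (25 ng/mL final) added after 30 min; 37 °C for 24 h, then paraformaldehyde fixation. Mean cumulative sprout length of 10 random spheroids per point; seven concentrations, 10 µM to 10 nM, in singlicate for IC50.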

A2780 [13] = assay: Antiproliferative activity against human A2780 cells after 24 hrs by MTT assay; format: functional, cell-based; in short: as §3
[14] = molecular target: Serine/threonine-protein kinase N1 (Homo sapiens, UniProt Q16512); assay: Inhibition of recombinant PRK1 assessed as 33Pi incorporation after 60 mins by scintillation counting; in short: as §5
[15] = molecular target: Serine/threonine-protein kinase pim-1 (Homo sapiens, UniProt P11309); assay: Inhibition of recombinant PIM1 assessed as 33Pi incorporation after 60 mins by scintillation counting; in short: as §2
L5178Y = assay: Antiproliferative activity against mouse L5178Y cells after 24 hrs by MTT assay; format: functional, cell-based; in short: as §3
[16] = molecular target: Insulin-like growth factor 1 receptor (Homo sapiens, UniProt P08069); assay: Inhibition of recombinant IGF1-R assessed as 33Pi incorporation after 60 mins by scintillation counting; in short: as §1
K562 [17] = assay: Antiproliferative activity against human K562 cells up to 365 uM after 24 hrs by MTT assay; format: functional, cell-based
K562 [18] = assay: Antiproliferative activity against human K562 cells after 24 hrs by MTT assay; format: functional, cell-based; in short: as §3
[19] = molecular target: NUAK family SNF1-like kinase 1 (Homo sapiens) (UniProt O60285); assay: as §4; in short: as §5
[20] = molecular target: Serine/threonine-protein kinase Nek2 (Homo sapiens) (UniProt P51955); assay: as §6; in short: as §7
[21] = molecular target: Tyrosine-protein kinase receptor UFO (Homo sapiens) (UniProt P30530); assay: as §8; in short: as §1
[22] = Homo sapiens, A2780, 24 h, read-out: IC50
[23] = Mus musculus, L5178Y, 24 h, read-out: IC50
[24] = Homo sapiens, K562, 24 h, read-out: IC50

Chain of Aurora kinase B (Q96GD4 whole entry): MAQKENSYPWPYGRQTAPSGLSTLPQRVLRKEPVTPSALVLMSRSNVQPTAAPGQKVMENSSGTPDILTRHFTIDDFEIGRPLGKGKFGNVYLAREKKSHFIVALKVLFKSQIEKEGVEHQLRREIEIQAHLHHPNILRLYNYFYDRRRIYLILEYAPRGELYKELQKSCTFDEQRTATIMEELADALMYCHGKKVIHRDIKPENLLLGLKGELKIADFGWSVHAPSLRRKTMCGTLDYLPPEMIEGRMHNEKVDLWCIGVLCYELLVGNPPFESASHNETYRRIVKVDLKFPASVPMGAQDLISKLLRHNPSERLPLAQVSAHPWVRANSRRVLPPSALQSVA
Chain of Vascular endothelial growth factor receptor 2 (P35968 whole entry): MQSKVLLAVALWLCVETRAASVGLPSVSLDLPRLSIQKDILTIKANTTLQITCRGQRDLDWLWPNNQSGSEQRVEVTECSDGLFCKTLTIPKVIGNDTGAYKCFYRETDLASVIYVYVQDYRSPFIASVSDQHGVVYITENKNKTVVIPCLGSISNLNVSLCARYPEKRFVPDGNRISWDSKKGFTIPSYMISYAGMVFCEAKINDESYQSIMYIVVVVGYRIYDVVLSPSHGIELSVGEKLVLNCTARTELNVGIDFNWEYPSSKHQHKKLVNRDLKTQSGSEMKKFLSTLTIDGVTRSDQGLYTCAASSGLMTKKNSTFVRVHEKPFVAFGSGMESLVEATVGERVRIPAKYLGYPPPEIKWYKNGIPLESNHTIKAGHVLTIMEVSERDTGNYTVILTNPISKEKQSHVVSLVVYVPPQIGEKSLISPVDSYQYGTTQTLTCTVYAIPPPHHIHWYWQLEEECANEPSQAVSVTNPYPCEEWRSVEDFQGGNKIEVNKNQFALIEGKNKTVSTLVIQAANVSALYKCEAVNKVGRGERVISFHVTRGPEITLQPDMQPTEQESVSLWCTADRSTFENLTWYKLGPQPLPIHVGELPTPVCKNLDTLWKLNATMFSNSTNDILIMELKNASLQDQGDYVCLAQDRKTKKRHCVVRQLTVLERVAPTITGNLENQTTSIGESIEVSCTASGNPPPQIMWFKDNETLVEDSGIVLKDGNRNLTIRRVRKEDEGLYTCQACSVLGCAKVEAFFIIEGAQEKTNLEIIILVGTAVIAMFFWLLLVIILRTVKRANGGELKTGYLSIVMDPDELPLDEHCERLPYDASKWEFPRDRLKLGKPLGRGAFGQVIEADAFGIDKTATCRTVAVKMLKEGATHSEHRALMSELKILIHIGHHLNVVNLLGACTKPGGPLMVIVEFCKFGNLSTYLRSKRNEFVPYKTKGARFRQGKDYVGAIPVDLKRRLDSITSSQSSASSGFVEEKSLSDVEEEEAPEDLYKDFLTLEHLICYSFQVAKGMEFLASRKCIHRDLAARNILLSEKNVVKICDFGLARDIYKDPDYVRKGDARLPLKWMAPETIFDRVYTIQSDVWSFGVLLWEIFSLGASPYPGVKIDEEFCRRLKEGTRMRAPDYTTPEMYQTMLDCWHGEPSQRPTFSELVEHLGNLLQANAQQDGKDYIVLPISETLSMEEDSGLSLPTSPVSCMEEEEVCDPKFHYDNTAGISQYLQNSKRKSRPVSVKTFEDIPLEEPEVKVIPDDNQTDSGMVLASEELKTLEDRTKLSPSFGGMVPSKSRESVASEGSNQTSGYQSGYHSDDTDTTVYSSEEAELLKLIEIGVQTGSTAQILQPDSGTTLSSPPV
Chain of Serine/threonine-protein kinase Nek6 (Q9HC98 whole entry): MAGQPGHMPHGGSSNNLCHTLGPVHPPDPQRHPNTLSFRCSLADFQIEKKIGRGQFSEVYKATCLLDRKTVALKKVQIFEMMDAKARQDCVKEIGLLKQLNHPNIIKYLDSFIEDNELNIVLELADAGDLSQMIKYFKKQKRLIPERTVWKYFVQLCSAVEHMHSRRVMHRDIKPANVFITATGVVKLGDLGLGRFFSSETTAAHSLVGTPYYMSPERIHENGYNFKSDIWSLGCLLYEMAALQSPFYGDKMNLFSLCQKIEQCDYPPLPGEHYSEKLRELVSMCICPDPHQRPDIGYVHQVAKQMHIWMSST
Chain of RAC-alpha serine/threonine-protein kinase (P31749 whole entry): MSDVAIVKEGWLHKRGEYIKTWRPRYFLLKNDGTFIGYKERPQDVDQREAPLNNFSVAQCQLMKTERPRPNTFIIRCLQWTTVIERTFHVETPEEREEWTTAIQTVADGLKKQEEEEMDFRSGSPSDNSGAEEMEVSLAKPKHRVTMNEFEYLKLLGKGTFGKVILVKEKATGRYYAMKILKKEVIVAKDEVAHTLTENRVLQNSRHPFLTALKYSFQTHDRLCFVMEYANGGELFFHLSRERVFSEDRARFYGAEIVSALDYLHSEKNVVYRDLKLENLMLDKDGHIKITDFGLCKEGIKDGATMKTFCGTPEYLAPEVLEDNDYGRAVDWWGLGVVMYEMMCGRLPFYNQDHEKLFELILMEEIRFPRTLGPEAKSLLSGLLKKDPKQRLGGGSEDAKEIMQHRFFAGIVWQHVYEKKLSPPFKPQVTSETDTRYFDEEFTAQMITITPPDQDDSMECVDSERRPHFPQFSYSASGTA
Chain of Serine/threonine-protein kinase PLK1 (P53350 whole entry): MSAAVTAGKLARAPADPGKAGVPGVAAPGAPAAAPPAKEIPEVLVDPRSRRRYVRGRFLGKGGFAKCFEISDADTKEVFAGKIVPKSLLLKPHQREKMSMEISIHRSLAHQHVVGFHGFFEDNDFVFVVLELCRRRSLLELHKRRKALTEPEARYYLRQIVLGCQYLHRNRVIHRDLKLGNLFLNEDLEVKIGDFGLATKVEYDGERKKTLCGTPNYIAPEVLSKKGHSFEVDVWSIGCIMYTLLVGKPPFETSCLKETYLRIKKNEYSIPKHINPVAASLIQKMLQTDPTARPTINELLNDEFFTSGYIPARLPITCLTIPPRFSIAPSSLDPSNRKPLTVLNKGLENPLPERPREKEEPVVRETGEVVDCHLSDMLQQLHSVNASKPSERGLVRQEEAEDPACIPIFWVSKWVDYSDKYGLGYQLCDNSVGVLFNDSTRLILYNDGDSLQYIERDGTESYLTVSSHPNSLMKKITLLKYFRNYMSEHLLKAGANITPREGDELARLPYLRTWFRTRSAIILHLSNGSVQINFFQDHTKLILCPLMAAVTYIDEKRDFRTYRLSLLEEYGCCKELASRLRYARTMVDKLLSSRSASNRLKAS
Chain of Insulin-like growth factor 1 receptor (P08069 31-736 limits assumed): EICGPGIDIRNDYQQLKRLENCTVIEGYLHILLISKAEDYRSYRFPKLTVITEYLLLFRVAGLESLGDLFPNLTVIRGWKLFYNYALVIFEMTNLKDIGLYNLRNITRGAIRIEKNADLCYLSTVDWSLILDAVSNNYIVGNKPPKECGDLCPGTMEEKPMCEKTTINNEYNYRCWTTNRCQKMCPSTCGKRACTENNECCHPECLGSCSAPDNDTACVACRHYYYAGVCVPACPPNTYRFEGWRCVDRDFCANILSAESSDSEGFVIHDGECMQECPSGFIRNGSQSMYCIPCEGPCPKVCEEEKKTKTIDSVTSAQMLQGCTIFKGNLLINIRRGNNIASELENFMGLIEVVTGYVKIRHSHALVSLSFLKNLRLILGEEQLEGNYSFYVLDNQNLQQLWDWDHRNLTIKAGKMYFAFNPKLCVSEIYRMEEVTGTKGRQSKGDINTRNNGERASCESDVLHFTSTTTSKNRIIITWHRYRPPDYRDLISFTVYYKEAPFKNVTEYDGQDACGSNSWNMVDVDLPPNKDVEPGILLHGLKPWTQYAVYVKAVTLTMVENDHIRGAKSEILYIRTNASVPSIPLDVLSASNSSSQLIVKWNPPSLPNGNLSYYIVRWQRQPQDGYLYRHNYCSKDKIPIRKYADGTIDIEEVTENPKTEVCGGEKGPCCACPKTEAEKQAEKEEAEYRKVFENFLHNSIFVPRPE
Chain of Insulin-like growth factor 1 receptor (P08069 741-1367 limits assumed): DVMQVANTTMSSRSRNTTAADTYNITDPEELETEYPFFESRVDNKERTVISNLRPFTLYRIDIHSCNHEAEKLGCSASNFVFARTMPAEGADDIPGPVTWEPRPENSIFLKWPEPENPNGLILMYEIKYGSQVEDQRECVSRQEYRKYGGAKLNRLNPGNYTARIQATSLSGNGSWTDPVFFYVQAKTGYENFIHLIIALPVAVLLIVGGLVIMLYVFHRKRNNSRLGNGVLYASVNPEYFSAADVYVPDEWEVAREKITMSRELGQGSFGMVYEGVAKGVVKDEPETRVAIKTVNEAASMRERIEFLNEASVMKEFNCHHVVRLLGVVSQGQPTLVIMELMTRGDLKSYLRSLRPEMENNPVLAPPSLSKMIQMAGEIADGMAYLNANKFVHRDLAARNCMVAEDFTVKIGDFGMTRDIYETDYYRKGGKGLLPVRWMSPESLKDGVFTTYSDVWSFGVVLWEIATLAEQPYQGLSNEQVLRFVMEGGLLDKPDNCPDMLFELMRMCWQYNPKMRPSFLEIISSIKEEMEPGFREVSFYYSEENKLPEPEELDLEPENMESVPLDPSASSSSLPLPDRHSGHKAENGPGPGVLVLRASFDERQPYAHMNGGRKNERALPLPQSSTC
Chain of Dual specificity mitogen-activated protein kinase kinase 1 (Q02750 whole entry): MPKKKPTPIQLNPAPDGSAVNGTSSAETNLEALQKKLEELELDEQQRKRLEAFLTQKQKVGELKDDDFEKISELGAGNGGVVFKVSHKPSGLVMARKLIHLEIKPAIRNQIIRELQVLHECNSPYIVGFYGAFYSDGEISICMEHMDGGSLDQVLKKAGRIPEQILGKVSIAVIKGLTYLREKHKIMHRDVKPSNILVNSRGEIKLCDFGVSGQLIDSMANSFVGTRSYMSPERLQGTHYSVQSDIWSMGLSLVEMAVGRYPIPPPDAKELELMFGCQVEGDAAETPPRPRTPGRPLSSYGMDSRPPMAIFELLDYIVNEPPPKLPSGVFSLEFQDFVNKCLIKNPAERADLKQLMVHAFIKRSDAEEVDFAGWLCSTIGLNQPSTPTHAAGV

IC50 [1]: 4.4 µM
IC50 [2]: > 100 µM
IC50 [3]: 12.9 µM
IC50 (Focal adhesion kinase 1): 15.2 µM
IC50 [4]: 67.8 µM
IC50 [5]: > 100 µM
IC50 (A2780 [6]; [22]): 26 µM
IC50 (Aurora kinase B): 0.5 µM
IC50 [7]: 15.6 µM
IC50 [8]: 8.8 µM
IC50 [9]: 83.9 µM
IC50 [10]: 1.1 µM
IC50 [11]: 0.8 µM
IC50 [12]: 6.6 µM
IC50 (A2780 [13]; [22]): 4.34 µM
IC50 [14]: 45.3 µM
IC50 [15]: 0.3 µM
IC50 [16]: 8.6 µM
IC50 (K562 [17]): Not Active
Compound: Cc1c(O)c(O)cc2oc3cc(O)cc(O)c3c(=O)c12 [ANOMALIN A]
IC50 (HUVEC): 1.8 µM
IC50 (L5178Y; [23]): 0.4 µM

IC50 (A2780 [6]; a2780): Not Active
IC50 (A2780 [13]; a2780): Not Active
IC50 (K562 [18]; k562): Not Active
Compound: C=Cc1c(C)cc(O)c2c1[C@H](O)[C@H]1OC(=O)[C@]3(C)CC[C@@H]4C[C@@]24[C@H]13 [ARTHRININ A]
IC50 (L5178Y; l5178y): Not Active

IC50 (A2780 [6]; a2780): Not Active
IC50 (A2780 [13]; a2780): Not Active
IC50 (K562 [18]; k562): Not Active
Compound: C=Cc1c(C)cc2c(c1O)[C@]13C[C@H]1CC[C@@]1(C)C(=O)O[C@H]([C@H]2O)[C@@H]31 [ARTHRININ B]
IC50 (L5178Y; l5178y): Not Active

IC50 (A2780 [6]; a2780): Not Active
IC50 (A2780 [13]; a2780): Not Active
IC50 (K562 [18]; k562): Not Active
Compound: Cc1cc(O)c2c(c1)[C@H](O)[C@H]1OC(=O)[C@]3(C)CC[C@@H]4C[C@@]24[C@H]13 [ARTHRININ C]
IC50 (L5178Y; l5178y): Not Active

IC50 (A2780 [6]; a2780): Not Active
IC50 (A2780 [13]; a2780): Not Active
IC50 (K562 [18]; k562): Not Active
Compound: C=Cc1c(C)cc(O)c2c1[C@H](O)[C@@H](O)[C@H]1[C@]23C[C@H]3CC[C@@]1(C)C(=O)OC [ARTHRININ D]
IC50 (L5178Y; l5178y): Not Active

Compound: C/C=C1\NC(=O)[C@H](Cc2ccccc2)NC(=O)[C@@H](C(C)C)NC(=O)[C@@H]([C@H](C)CC)NC(=O)[C@H](NC(=O)[C@H](NC(=O)[C@H](CCCN)NC(=O)[C@H]2CCCN2C(=O)[C@H](NC(=O)[C@@H](NC(=O)[C@@H](NC(=O)[C@H](NC(=O)CCCC(C)C)C(C)C)[C@@H](C)O)C(C)C)C(C)C)[C@H](C)CC)[C@H](C)OC(=O)[C@H](C(C)C)NC1=O [KAHALALIDE F]
IC50 (L5178Y; [23]): 4.3 µM

inhibition [1]: inactive
inhibition [2]: inactive
inhibition [3]: inactive
inhibition (Focal adhesion kinase 1): inactive
inhibition [4]: inactive
inhibition [5]: inactive
IC50 (A2780 [6]; [22]): 155 µM
inhibition (Aurora kinase B): inactive
inhibition [19]: inactive
inhibition [8]: inactive
inhibition [20]: inactive
inhibition [10]: inactive
inhibition [11]: inactive
inhibition [21]: inactive
IC50 (A2780 [13]; [22]): 28.2 µM
inhibition [14]: inactive
inhibition [15]: inactive
inhibition [16]: inactive
IC50 (K562 [18]; [24]): 42 µM
Compound: C=C[C@@]1(C)C=C2C(=O)C(O)=C3[C@](C)(C(=O)O)CC[C@@H]4C[C@]34[C@]2(O)C(=O)C1 [MYROCIN A]
IC50 (HUVEC): 3.7 µM
IC50 (L5178Y; [23]): 2.74 µM

inhibition [1]: inactive
inhibition [2]: inactive
inhibition [3]: inactive
inhibition (Focal adhesion kinase 1): inactive
inhibition [4]: inactive
inhibition [5]: inactive
IC50 (A2780 [6]; [22]): 66 µM
inhibition (Aurora kinase B): inactive
inhibition [19]: inactive
inhibition [8]: inactive
inhibition [20]: inactive
inhibition [10]: inactive
inhibition [11]: inactive
inhibition [21]: inactive
IC50 (A2780 [13]; [22]): 41.3 µM
inhibition [14]: inactive
inhibition [15]: inactive
inhibition [16]: inactive
IC50 (K562 [18]; [24]): 50.3 µM
Compound: C=C[C@]1(C)C=C2[C@@H](O)[C@@H]3OC(=O)[C@@]4(C)CC[C@H]5C[C@]5([C@@H]34)[C@@]2(O)C(=O)C1 [MYROCIN D]
IC50 (HUVEC): 2.6 µM
IC50 (L5178Y; [23]): 2.05 µM

IC50 [1]: > 100 µM
IC50 [2]: > 100 µM
IC50 [3]: 35 µM
IC50 (Focal adhesion kinase 1): > 100 µM
IC50 [4]: > 100 µM
IC50 [5]: > 100 µM
IC50 (A2780 [6]; [22]): 74 µM
IC50 (Aurora kinase B): 3 µM
IC50 [7]: 33 µM
IC50 [8]: 75.7 µM
IC50 [9]: > 100 µM
IC50 [10]: 41.3 µM
IC50 [11]: 11.7 µM
IC50 [12]: > 100 µM
IC50 (A2780 [13]; [22]): 68.2 µM
IC50 [14]: 54.9 µM
IC50 [15]: 0.3 µM
IC50 [16]: 33.3 µM
IC50 (K562 [18]; [24]): 254 µM
Compound: Cc1cc(O)cc2oc3cc(O)cc(O)c3c(=O)c12 [NORLICHEXANTHONE]
IC50 (L5178Y; [23]): 1.16 µM

Compound: CCN(CC)CCNC(=O)c1c(C)[nH]c(/C=C2\C(=O)Nc3ccc(F)cc32)c1C [SUNITINIB]
IC50 (HUVEC): 0.12 µM
